Measurements: publication PMC3428429 (Biochimica et biophysica acta, 2012)

Tests used:
[1] = Two step assay, step one: terbium/DPA leakage from vesicles
[2] = Two step assay, step two: dithionite quenching of NBD lipids; conditions: 1 μM peptide, at least 8 h
[3] = Incremental leakage assay
[4] = Serial dilution leakage assay; conditions: independent of total P:L (0.05 to 0.001)
Summary of the method: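 Terbium-loaded LUVs (100 nm extruded; 50 mM TbCl₃, 100 mM sodium citrate, 10 mM TES pH 7.2 inside), external Tb removed by gel filtration. Outside buffer is 300 mM NaCl, 10 mM TES pH 7.2 with 50 μM DPA. Test compound runs 0.078–1.25 μM at six fixed total P:L ratios in 96-well plates. Triton X-100 wells with matched lipid give 100% leakage. Repeated with BSA to block well adsorption.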

Substance | terbium leakage ([1]; P:L=0.02 (1:50), only in PG-containing vesicles, 1 μM peptide, at least 8 h) | access to the vesicle interior at equilibrium ([2]; P:L = 0.005 (1:200)) | access to NBD lipids at equilibrium ([2]; P:L=0.02 (1:50), only in PG-containing vesicles) | lowest P:L ratio with measurable pore-forming activity ([1]; 1:10000 or 10 peptides per vesicle, supplemental Figure S1) | leakage in multiple lipid additions, PEG-lipid vesicles ([3]; vesicles containing 5 mol % PEG2000-headgroup conjugated lipids, supplemental Figure S5A) | lipid exchange between vesicles along with peptide ([3]; vesicles doped with fluorescent lipids, supplemental Figure S5B) | peptide concentration at which all leakage curves reach 100% leakage [4]
ALWKTMLKKLGTMALHAGKAALGAAADTISQGTQ [dermaseptin S1] | high leakage | no access to the vesicle interior at equilibrium | high access to NBD lipids | – | – | – | –
Ac-UPUAUAQUVUGLUPVUUQQF-OH [alamethicin] | – | – | – | ≤ 0.0001 | near complete leakage in multiple lipid additions | no lipid exchange between vesicles | ≤ 500 nM
